According to ChEMBL document CHEMBL2375264, “Potent naphthoquinones against antimony-sensitive and -resistant Leishmania parasites: synthesis of novel α- and nor-α-lapachone-based 1,2,3-triazoles by copper-catalyzed azide-alkyne cycloaddition” (Eur J Med Chem, 2013):

Tests used:
[1] = tested on: Leishmania infantum; experiment: Antileishmanial activity against antimony-resistant Leishmania infantum MCAN/BR/2002/BH400 promastigote infected in Swiss mouse peritoneal macrophages after 72 hrs; assay type: functional, organism-based; settings: MCAN/BR/2002/BH400, 72 h
Method in brief: (§1)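 Promastigotes of Sb(III)-sensitive and -resistant lines (resistant to Sb(III) up to 2700), maintained at 25 °C, pH 7.0, in α-MEM with 10% heat-inactivated FBS, kanamycin, ampicillin, L-glutamine, hemin and biopterin. Drugs dissolved in DMSO, diluted in α-MEM across a concentration range, final DMSO ≤0.2%.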

[2] = tested on: Leishmania amazonensis; experiment: Ratio of potassium antimonyl tartrate IC50 to compound IC50 for antimony-sensitive Leishmania amazonensis MHOM/BR/1989/BA199 promastigote infected in Swiss mouse peritoneal macrophages; assay type: functional
[3] = Selectivity index, ratio of CC50 for Swiss mouse peritoneal macrophages to IC50 for antimony-sensitive Leishmania amazonensis MHOM/BR/1989/BA199 promastigote; assay type: functional
Method in brief: (§2)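 SI = CC50 / IC50. CC50 is from Swiss mouse peritoneal macrophages, read by MTT after lavage and 1 h adherence. […] Promastigotes grown in α-MEM with 10% heat-inactivated FBS, hemin and biopterin, pH 7.0, 25 °C. DMSO ≤0.2% final. Triplicate.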

[4] = Selectivity index, ratio of CC50 for Swiss mouse peritoneal macrophages to IC50 for antimony-sensitive Leishmania infantum MCAN/BR/2002/BH400 promastigote; assay type: functional; method in brief: as §2
[5] = Cytotoxicity against Swiss mouse peritoneal macrophages after 24 hrs by MTT assay; assay type: cell-based, Peritoneal macrophage cell
Method in brief: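 Macrophages from peritoneal lavage of Swiss mice with cold FBS-free RPMI-1640. Cells seeded at 4.0 × 10⁶/mL, adhered 1 h, non-adherent cells washed off. Compounds were DMSO stocks diluted in medium over a concentration range, final DMSO ≤0.2%. Viability read by MTT (5 mg/mL solution, 4 h further incubation). CC50 taken as the 50% cytotoxic concentration.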

[6] = tested on: Leishmania amazonensis; experiment: Antileishmanial activity against antimony-resistant Leishmania amazonensis MHOM/BR/1989/BA199 promastigote infected in Swiss mouse peritoneal macrophages after 72 hrs; assay type: functional, organism-based; settings: MHOM/BR/1989/BA199, 72 h; method in brief: as §1
[7] = tested on: Leishmania infantum; experiment: Ratio of potassium antimonyl tartrate IC50 to compound IC50 for antimony-sensitive Leishmania infantum MCAN/BR/2002/BH400 promastigote infected in Swiss mouse peritoneal macrophages; assay type: functional
[8] = tested on: Leishmania amazonensis; experiment: Antileishmanial activity against antimony-sensitive Leishmania amazonensis MHOM/BR/1989/BA199 promastigote infected in Swiss mouse peritoneal macrophages after 72 hrs; assay type: functional, organism-based; settings: MHOM/BR/1989/BA199, 72 h; method in brief: as §1
[9] = tested on: Leishmania infantum; experiment: Antileishmanial activity against antimony-sensitive Leishmania infantum MCAN/BR/2002/BH400 promastigote infected in Swiss mouse peritoneal macrophages after 72 hrs; assay type: functional, organism-based; settings: MCAN/BR/2002/BH400, 72 h; method in brief: as §1
[10] = Selectivity index, ratio of CC50 for Swiss mouse peritoneal macrophages to IC50 for antimony-resistant Leishmania amazonensis MHOM/BR/1989/BA199 promastigote; assay type: functional
Method in brief: (§3)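 SI = CC50/IC50. CC50 comes from Swiss mouse peritoneal macrophages, harvested by lavage with cold RPMI-1640 lacking FBS. Cells seeded at 4.0 × 10⁶/mL, allowed to adhere 1 h, then washed free of non-adherent cells. Viability read by MTT (5 mg/mL stock, 4 h).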

[11] = Selectivity index, ratio of CC50 for Swiss mouse peritoneal macrophages to IC50 for antimony-resistant Leishmania infantum MCAN/BR/2002/BH400 promastigote; assay type: functional; method in brief: as §3

Structure (SMILES)	IC50 [1] [µM]	Ratio IC50 [2]	Ratio CC50/IC50 [3]	Ratio CC50/IC50 [4]	CC50 at 24 h [5] [µM]	IC50 [6] [µM]	Ratio IC50 [7]	IC50 [8] [µM]	IC50 [9] [µM]	Ratio CC50/IC50 [10]	Ratio CC50/IC50 [11]
O=C1C=C(n2cc(-c3ccc([N+](=O)[O-])cc3)nn2)C(=O)c2ccccc21	> 100	2.2	<0.5	<0.5	50	> 100	2	> 100	> 100	–	–
O=C1C=C(n2cc(CO)nn2)C(=O)c2ccccc21	5.8	2.2	0.4	0.24	9.51	21.3	2	23.9	39.1	0.45	1.64
CC1(C)OC2=C(C(=O)C(=O)c3ccccc32)C1n1cc(-c2ccc(F)cc2)nn1 (stereo not given)	4.9	23	0.75	0.81	3.52	4.39	15.5	4.7	4.32	0.8	0.72
CC1(C)OC2=C(C(=O)C(=O)c3ccccc32)C1n1cc(-c2ccc([N+](=O)[O-])cc2)nn1 (stereo not given)	3.28	23	0.98	1.03	3.35	2.95	15.5	3.41	3.25	1.35	1.02
COc1ccc(-c2cn(C3C4=C(OC3(C)C)c3ccccc3C(=O)C4=O)nn2)cc1 (stereo not given)	5.39	23	1.13	0.78	4.36	2.49	15.5	3.87	5.57	1.75	0.81
Cc1ccc(-c2cn(C3C4=C(OC3(C)C)c3ccccc3C(=O)C4=O)nn2)cc1 (stereo not given)	3.1	23	0.87	0.98	3.31	3.49	15.5	3.8	3.38	0.95	1.07
O=C1C=C(n2cc(CN3C(=O)c4ccccc4C3=O)nn2)C(=O)c2ccccc21	8.47	2.2	0.11	0.13	5.39	40.2	2	50.6	42.1	0.13	0.64
CC1(C)CC(n2cc(C3CCCCC3)nn2)C2=C(O1)C(=O)c1ccccc1C2=O (stereo not given)	2.24	–	0.93	3.8	8.59	1.9	–	9.23	2.26	4.52	3.83
CCCCCc1cn(C2CC(C)(C)OC3=C2C(=O)c2ccccc2C3=O)nn1 (stereo not given)	2.2	–	1.15	3.38	6.89	1.95	–	6	2.04	3.53	3.13
CCCc1cn(C2CC(C)(C)OC3=C2C(=O)c2ccccc2C3=O)nn1 (stereo not given)	3.43	–	3.38	2.5	14.8	8.04	–	4.37	5.9	1.83	4.31
CCC(C)(O)c1cn(C2CC(C)(C)OC3=C2C(=O)c2ccccc2C3=O)nn1 (stereo not given)	3.3	–	0.27	0.54	9.63	21.6	–	35.2	17.7	0.45	2.92
CC1(C)OC2=C(C(=O)c3ccccc3C2=O)C1n1cc(-c2ccccc2)nn1 (stereo not given)	1.01	–	3.74	8.01	8.01	1.2	–	2.14	1	6.67	7.93
